# Screens: PubChem, The Scripps Research Institute Molecular Screening Center
# RORA inh: inhibitors of orphan receptor RORA, primary screen, cell-based, luminescence. Nuclear receptor ROR-alpha (Homo sapiens), P35398. CHO-K1 Gal4-RORA LBD luciferase reporter. inhibition, % at 10 µM. 65,000 compounds, 0.43% hits;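 active = inhibition above the mean of all tested compounds plus 3 SD, cut at about 52% in these data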;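 note: 0% = RORA-transfected cells with DMSO and 100% = mock-transfected cells lacking RORA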
#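 System: transiently transfected CHO-K1 cells, Gal4-DBD/human RORA-LBD fusion plus 5xGal4-luciferase reporter. Doses: one dose of 10 µM final. Timing: 20 h compound treatment, 37 °C. Measured by: luminescence. Evaluation: % inhibition of basal luciferase versus +RORA/-RORA DMSO controls. Benchmarks: mock-transfected cells as 100%, +RORA DMSO cells as 0%. Replicates: single test per compound.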
# Numbers without * were called inactive. The entries come from a sample that favours hits as a whole.
SMILES,RORA inh
CSCC[C@H](NC(=O)OC(C)(C)C)C(=O)N1CCC(C(=O)N[C@H](C(=O)O)C(C)C)CC1,18.0
COCCn1c(C)cc(C(=O)COC(=O)c2n[nH]c3ccccc23)c1C,58.4*
CCOc1ccccc1C(=O)Nc1ccc(-c2nnc(-c3ccc(C)cc3)o2)cc1,10.8
COc1ccc(-c2nnc(SCc3nnc(-c4ccccc4)o3)n2C)cc1OC,-53.2
O=C(CN(C1CCCCC1)S(=O)(=O)c1ccc(Cl)cc1)NCCCO,15.6
CN(CC(=O)Nc1nccs1)S(=O)(=O)c1ccc(F)cc1,-5.9
COc1cccc(-c2noc(-c3cccs3)n2)c1,-66.5
Cc1cc(NC(=O)c2ccco2)ncc1NC(=O)Cc1ccccc1,-56.9
COc1ccc(O)c(C(=O)CC(=O)c2ccc(F)cc2)c1,57.7*
CCOc1cccc(-c2nnc3sc(COc4ccc(Cl)cc4)nn23)c1,-13.5
COc1ccc(Nc2nc(C)c3ccccc3n2)cc1,-55.1
